Source: PubChem (several laboratories)
Hits are enriched below; roughly 9.8% of the tested compounds scored in any of these assays.
L major viab: Leishmania major promastigote growth inhibition; 200,000 tested, 9% active; inhibition, % at 10 µM; Leishmania major promastigotes, resazurin fluorescence viability; in the data active means inhibition above about 50%;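 further: promastigotes grown with compound for 44 hours at 28 °C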
WT yeast gro inh: growth inhibition of WT yeast, mitochondrial fusion screen | AID 1362 | 190,000 tested, 2.1% active | inhibition, % at 10 µM | mitochondrial fusion phenotypic screen, WT strain; in the data active means inhibition above about 58%; tested in S. cerevisiae
Calpain2 inh: blocks pig calpain II enzyme activity. purified calpain II, fluorogenic peptide substrate, 30 min. inhibition, % at 16 µM. 220,000 tested, 0.37% active;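 active means inhibition above about 50%, limit read from the data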
Rad51 HR inh: Rad51 (human) homologous recombination inhibition. 200,000 tested, 0.085% active. hRad51 DNA strand exchange, fluorescence dequenching. inhibition, % at 10 µM;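 active means inhibition above 40% at the single screening dose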
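material = hRad51 filaments on single-stranded DNA | reagent = Donor/quencher-labelled 47-bp dsDNA substrate | compound = 10 µM final, single point | schedule = strand-exchange reaction 15 min at room temperature | measured by = fluorescein emission 520 nm, excitation 485 nm | read-out basis = % inhibition versus plate control and blank means | benchmarks = plate controls and plate blanks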
PMI act: activators of human phosphomannose isomerase; purified human PMI, coupled resazurin fluorescence, 20 min; stronger effect = higher value; 1 = vehicle control, 0 substrate-free wells; P34949; 190,000 tested, 0.005% active; activation factor at 20 µM;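 active means activation factor of 2 or more at 20 µM, relative to plate controls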
Target sequence (P34949 whole entry, looked up): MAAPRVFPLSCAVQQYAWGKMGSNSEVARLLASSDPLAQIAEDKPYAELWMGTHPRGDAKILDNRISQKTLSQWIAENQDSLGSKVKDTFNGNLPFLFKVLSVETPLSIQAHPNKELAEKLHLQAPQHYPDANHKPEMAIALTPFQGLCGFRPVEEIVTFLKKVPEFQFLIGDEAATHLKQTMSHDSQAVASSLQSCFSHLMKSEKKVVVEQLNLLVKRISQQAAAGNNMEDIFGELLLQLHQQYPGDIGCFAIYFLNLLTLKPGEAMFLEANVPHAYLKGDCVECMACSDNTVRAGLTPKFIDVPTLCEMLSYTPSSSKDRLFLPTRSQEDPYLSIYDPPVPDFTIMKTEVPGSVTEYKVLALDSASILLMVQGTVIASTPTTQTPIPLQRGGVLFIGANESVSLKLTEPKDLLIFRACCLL
PMI act satM6P: activators of human phosphomannose isomerase at near-saturating mannose 6-phosphate. P34949. coupled PMI enzyme assay, resazurin fluorescence, 20 min; stronger effect = higher value; 1 = untreated enzyme, 0 = substrate-free blank. activation factor at 20 µM. 190,000 tested, 0.34% active;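 active means activation factor of 2 or more at 20 µM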
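test system = human PMI in coupled enzyme assay | medium = HEPES-buffered pH 7.4 with magnesium and detergent | also added = 1.0 mM mannose-6-phosphate substrate with 0.22 mM NADP+ | compound = 20 µM single dose | times = 20 min incubation at room temperature | measured by = resorufin fluorescence (Ex 544/Em 590 nm) from resazurin via diaphorase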
A number is an active result; – = inactive; · = no result given.

SMILES | L major viab | WT yeast gro inh | Calpain2 inh | Rad51 HR inh | PMI act | PMI act satM6P
Cc1cccc(-n2c(=O)c3c(n4cnnc24)-c2ccccc2CC32CCCCC2)c1 | – | 74.2 | – | – | – | –
CCN(CC)c1ccc(NC(=S)Nc2ccc(F)cc2)cc1 | – | – | – | – | – | –
C=C(C)COc1ccc(-c2[nH]ncc2Oc2ccccc2OC)c(O)c1 | 54.0 | – | – | – | – | –
CN=c1scc(-c2cccs2)n1/N=C/c1ccccc1O | 86 | 62 | – | – | – | –
CCCc1sc(N/N=C/c2ccccn2)nc1-c1ccc(Br)cc1 | 96.5 | 64.8 | – | – | – | –
Cc1ccc(CNc2ncc(-c3ccc4c(c3)OCO4)n2C)cc1 | 88 | – | – | – | – | –
O=S(=O)(Nc1ccc(N=Nc2ccc(O)c3ccccc23)cc1)c1ccccc1 | 86 | 59 | – | – | – | –
O=[N+]([O-])c1cccnc1N1CCC(c2cc(-c3ccc(Cl)cc3Cl)n[nH]2)CC1 | – | 65.2 | – | – | – | –
Cc1ccc2nc(Cl)nc(-c3ccccc3)c2c1 | – | – | – | – | – | –
Nc1c2c(nc3ccc(Br)cc13)N(C1CCCCC1)CC2 | 100.6 | – | – | – | – | –
O=C(CN(c1ccc(Br)cc1)S(=O)(=O)c1ccc(Cl)c([N+](=O)[O-])c1)NCCc1ccccc1 | – | – | – | · | – | –
CC(C)c1ccccc1OCC(=O)NC1CCCc2ccccc21 (stereo not drawn) | – | 60.8 | – | – | – | –
CCOC(=O)C1=C2NC(=O)c3ccccc3N2C(=O)C1 | – | – | – | – | – | 2
Cc1cccc(-n2cnc(C(=O)N/N=C\c3ccc(Br)cc3)c2)n1 | 99 | – | – | – | – | –
Cc1cccc(NC(=O)c2sc3nc(-c4ccccc4)cn3c2C)n1 | – | – | – | – | – | –
CSc1nnc(C)c(=O)n1COC(=O)c1cc(Cl)ccc1[N+](=O)[O-] | – | – | – | – | – | –
CCOC(=O)C1=C(C)C(c2cccc(Oc3ccccc3)c2)NC(=S)N1 (stereo not drawn) | – | 66.0 | – | – | – | –
Cc1ccc2nc(SCc3nnc(-c4ccccc4Br)o3)[nH]c2c1 | – | – | – | – | – | –
CCOC(=O)C1(Cc2ccccc2Cl)CCN(Cc2csc(C(C)=O)c2)CC1 | 90 | – | – | – | – | –
O=C(Oc1cccc2cccnc12)c1ccc(N2C(=O)C3C4CCC(C4)C3C2=O)cc1 (stereo not drawn) | 99 | – | – | – | – | –
c1ccc(Nc2c3c(nc4ncnn24)CCC3)cc1 | – | – | – | – | – | –
C=CCNC(=S)N/N=C/c1cccc([N+](=O)[O-])c1 | – | – | 63.5 | – | – | –
COc1cccc(CNc2nc(-c3cccnc3)nc3ccccc23)c1 | 76 | – | – | – | – | –
COc1ccc(Cl)cc1C(=O)NNC(=S)NC1CCCCC1 | · | · | – | · | · | ·
CCCCCCCCCn1c2c(c(=N)c3c1CCC3)CCCC2 | 100 | – | 58 | – | – | –
SMILES | L major viab | WT yeast gro inh | Calpain2 inh | Rad51 HR inh | PMI act | PMI act satM6P
Cc1ccc(C(=O)NCC(=O)Nc2ccc(C)c(S(=O)(=O)Nc3ccc(Cl)cc3)c2)s1 | – | – | – | – | – | –
C=CCN1C(=O)CSc2ccc(C(=O)NCc3cccs3)cc21 | – | – | – | – | – | –
COC(=O)N/N=C/c1ccc(-c2cc(Cl)ccc2Cl)o1 | – | – | – | – | – | –
C(=N\Nc1ccc2ccccc2n1)/c1ccc2c(c1)OCCO2 | – | – | – | – | – | –
COc1cc(CN2CCN(Cc3ccc([N+](=O)[O-])cc3)CC2)c([N+](=O)[O-])cc1OC | 67.7 | – | – | – | – | –
CCOc1ccc(/C=N/NC(=O)c2ccc(Cn3cc(Br)cn3)o2)cc1 | 59 | – | – | – | – | –
CCCCNC(=O)COc1ccccc1C(=O)c1cc(C#N)c(=O)n(CCOC)c1 | – | – | – | – | – | –
Clc1nc(CN2CCOCC2)nc2sc3c(c12)CCC3 | – | – | – | – | – | –
O=C(Nc1nnc(SCc2cccc3ccccc23)s1)C1COc2ccccc2O1 (stereo not drawn) | – | – | – | – | – | –
COc1ccc(C(=O)NC(Nc2ccccc2)C(Cl)(Cl)Cl)cc1 (stereo not drawn) | 99.3 | – | – | – | – | –
CCC1CCCCN1C(=O)Cn1nc([N+](=O)[O-])c(Cl)c1C (stereo not drawn) | – | – | – | – | – | –
O=C1NC(=O)/C(=C\c2ccccc2OCc2cccc([N+](=O)[O-])c2)N1 | 57 | – | – | – | – | –
COCCNC(=O)CN(C(=O)Cn1nnc2ccccc21)c1cccc(C)c1C | – | – | – | – | – | –
Cc1sc2nc(C(C)C)nc(SCC(=O)N3c4ccccc4CC3C)c2c1C (stereo not drawn) | 94 | – | – | – | – | –
CC(=O)c1c(C)[nH]c(C(=O)CSc2nnc(-c3cccs3)n2Cc2ccccc2)c1C | 78.0 | – | – | · | – | –
CCNc1nc(NCC)nc(N/N=C(\C)c2ccc(OC)cc2)n1 | – | – | – | – | – | –
CCc1ccc(S(=O)(=O)/N=C2/C=C(Sc3ncn[nH]3)C(=O)c3ccccc32)cc1 | 100 | – | – | – | – | –
CN(C(=O)c1cc2ccccc2oc1=O)C1(C)CCS(=O)(=O)C1 (stereo not drawn) | – | – | – | – | – | –
O=C(NNC1CC(=O)N(c2ccc(Br)cc2)C1=O)c1ccccn1 (stereo not drawn) | – | – | – | – | – | –
O=C(CN1CCCC1)N/N=C/c1ccc(-c2cccc(Cl)c2)o1 | 100.5 | – | – | – | – | –
CC(=O)Nc1ccc(CN2CCCC(CO)(Cc3cccc(Cl)c3)C2)cc1 (stereo not drawn) | · | · | – | – | · | ·
Cc1cc(C)cc(C(=O)NC(=S)Nc2ccc(Cc3ccncc3)cc2)c1 | – | – | – | · | – | –
O=C(O)c1ccc(Nc2ncc([N+](=O)[O-])cc2[N+](=O)[O-])cc1 | – | – | – | – | – | –
COc1cc(/C=C2/NC(=O)N(Cc3ccccc3F)C2=O)ccc1Oc1ccc([N+](=O)[O-])cn1 | 80 | – | – | – | – | –
COc1ccc(NCC(=O)N/N=C/C2CCCCC2)cc1 | · | · | – | – | · | ·
SMILES | L major viab | WT yeast gro inh | Calpain2 inh | Rad51 HR inh | PMI act | PMI act satM6P
CCOC(=O)c1sc(/N=C/c2c(C)[nH]n(-c3ccccc3)c2=O)c(C#N)c1C | – | 77 | – | · | – | –
C=C(C)Cn1c(-c2ccc(OC)cc2)nc2ccccc21 | 55 | – | – | · | – | –
CC1(C)Cc2c(ccc3ccccc23)/C(=C/C#N)N1 | – | – | – | – | – | –
CCC(Oc1ccccc1)C(=O)Nc1ccsc1C(=O)OC (stereo not drawn) | 73.7 | – | – | – | – | –
Cn1c(NCC(O)CO)nc2c1c(=O)n(Cc1ccc(Cl)c(Cl)c1)c(=O)n2C (stereo not drawn) | 73 | – | – | – | – | –
COc1ccc(/C=N/NC(=O)c2c(C)nnn2-c2nonc2N)cc1OC | – | – | – | · | – | –
CN(CCc1nc2ccc(Cl)cc2[nH]1)Cc1nc(CC2CC2)no1 | – | – | – | – | – | –
c1csc(C(c2nnnn2C2CCCC2)N2CCCC3(CCCCC3)C2)c1 (stereo not drawn) | – | 70.5 | – | – | – | –
CCCNC1=C(N(C(C)=O)c2cccc(F)c2)C(=O)c2ccccc2C1=O | 99.4 | – | – | – | – | –
